Measured values of several laboratories.
Each line is one published result; the experiments were not run side by side.
Target: Serine/threonine-protein kinase Nek6 (NEK6, Homo sapiens, UniProt Q9HC98)

`COc1ncc2cc3ccccc3nc2c1C#N` gave a remaining binding of 100% (cell-free assay, competition with immobilised ligand; 5 µM).
For `Cc1cnc(Nc2ccc(C(=O)N3CCC(N4CCCC4)CC3)cc2)nc1-c1cc2ccccc2s1`, the remaining binding was 10% (binding, competition with immobilised ligand; 1 µM).
For `CS(=O)(=O)N1CCCC(NC(=O)[C@H](CCC2CCCCC2)NC(=O)c2ccc(CNC(=O)c3cnc4ccccn34)cc2)C1` (stereo partly shown), the remaining binding was 100% (cell-free assay, competition with immobilised ligand; 0.1 µM).
`O=C(NCCCN1CCOCC1)c1ccc(Nc2nccc(-c3cc4ccccc4s3)n2)cc1` gave a remaining binding of 81% (binding, competition with immobilised ligand; 1 µM).
`COc1cnc(Nc2cccc(S(N)(=O)=O)c2)nc1N1CCN(c2ccccc2)C(=O)C1` has a remaining binding of 98% (binding, competition with immobilised ligand; 1 µM).
`CCc1ccccc1C(=O)Nc1n[nH]c2c(C)c(F)c(C3C(C#N)=C(C)N(C)C(C)=C3C#N)cc12` gave a remaining binding of 75% (cell-free assay, competition with immobilised ligand; 1 µM).
`COc1cnc(Nc2cccc(S(N)(=O)=O)c2)nc1N1CCN(c2ccccc2)CC1` gave a remaining binding of 100% (binding, competition with immobilised ligand; 1 µM).
With `C[C@H]1CCN(c2nccc(-c3cnn4ncccc34)n2)C1` the remaining binding was 100% (binding; 1 µM).
With `c1cncc(-c2cccc(Nc3nccc(NC4CCCCC4)n3)c2)c1` the remaining binding was 71% (binding, competition with immobilised ligand; 10 µM).
The remaining binding of `O=C(NCCCN1CCOCC1)c1ccc(Nc2ncc(Cl)c(-c3ccc(Cl)s3)n2)cc1` is reported as 2.5% (binding, competition with immobilised ligand; 1 µM).
For `CN(CCCC(F)(F)F)c1nccc(-c2cnn3ncccc23)n1`, the remaining binding was 100% (binding; 1 µM).
With `COc1cc(-c2cn(C3CCc4ccccc4N(CC(F)(F)F)C3=O)nn2)ccc1-n1ccc(C)n1` (stereo not shown) the remaining binding was 100% (cell-free assay, competition with immobilised ligand; 1 µM).
The remaining binding of `c1cnn2ncc(-c3ccnc(N4CCC45COC5)n3)c2c1` is reported as 94% (binding; 1 µM).
The remaining binding of `C[C@H](c1cccc(C#N)c1)n1cc(Cl)cc(C(N)=O)c1=N` is reported as 94% (cell-free assay, competition with immobilised ligand; 1 µM).
With `CCN1CCN(Cc2ccc(C(=O)Nc3ccc(C)c(Oc4ccc5c(c4)CC(=O)N5)c3)cc2C(F)(F)F)CC1` the remaining binding was 100% (binding, competition with immobilised ligand; 1 µM).
`O=C(Nc1c[nH]nc1C(=O)NC1CCNCC1)c1cc(F)cc(F)c1` gave a remaining binding of 100% (binding, competition with immobilised ligand; 1 µM).
With `N[C@@H]1CCN(c2nccc(-c3cnn4ncccc34)n2)C1` the remaining binding was 100% (binding; 1 µM).
With `CC1=C(C#N)[C@@H](c2ccc3[nH]nc(C)c3c2)C(C#N)=C(c2ccc(Cl)cc2)N1` the remaining binding was 100% (cell-free assay, competition with immobilised ligand; 1 µM).
With `CN(C)c1nccc(-c2cnc3ncccn23)n1` the remaining binding was 94% (binding; 1 µM).
The remaining binding of `O=C(N[C@H]1CCCCC/C=C\C2C[C@@]2(C(=O)O)NC(=O)[C@@H]2C[C@@H](Oc3ccncc3)CN2C1=O)OC1CCCC1` (stereo partly shown) is reported as 87% (binding, competition with immobilised ligand; 1 µM).
`CN(c1nccc(-c2cnn3ncccc23)n1)C1CC1` gave a remaining binding of 100% (binding; 1 µM).
For `FC(F)(F)Oc1cccc(-c2cnc3ccc(-c4ccncc4)nn23)c1`, the remaining binding was 85% (cell-free assay, competition with immobilised ligand; 5 µM).
